Columns and labels:
[1] = Acute toxicity in po dosed Swiss albino mouse after 24 hrs; assay type: organism-based; details: in vivo
Method in brief: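 Mice dosed orally, 5 male and 5 female per group; limit test at 2000 mg/kg, plus classical LD50 test; toxic responses and deaths recorded over 24 h; LD50 derived from lethality.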

Staphylococcus aureus = assay: Antimicrobial activity against Staphylococcus aureus 6538/P after 18 hrs by microdilution method; assay type: functional
Method in brief: (§1)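 Broth microdilution per NCCLS M7-A4. Stocks kept on nutrient agar at 4 °C. Overnight cultures in double-strength Mueller-Hinton broth, adjusted to 10⁸ cfu/mL against McFarland 0.5. Compounds serially diluted in sterile distilled water (400 down to 0.78). Incubated at 37 °C for 18 h. MIC taken as the first well without turbidity. Wells without organism and water/medium growth controls included.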

[2] = test system: Staphylococcus epidermidis; assay: Antimicrobial activity against Staphylococcus epidermidis ATCC 12228 after 18 hrs by microdilution method; assay type: functional; method in brief: as §1
Bacillus cereus = assay: Antimicrobial activity against Bacillus cereus CCM 99 after 18 hrs by microdilution method; assay type: functional
Method in brief: (§2)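 NCCLS M7-A4 broth microdilution. Two-fold series from 400 to 0.78 made in sterile distilled water. Overnight bacteria in double-strength Mueller-Hinton broth, adjusted to 10⁸ cfu/mL (McFarland 0.5). Incubated 37 °C, 18 h. MIC taken as the first well without turbidity. Medium-only and water-plus-medium controls.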

Micrococcus luteus = assay: Antimicrobial activity against Micrococcus luteus ATCC 9341 after 18 hrs by microdilution method; assay type: functional; method in brief: as §2
Proteus vulgaris = assay: Antimicrobial activity against Proteus vulgaris ATCC 6897 after 18 hrs by microdilution method; assay type: functional; method in brief: as §2
Escherichia coli = assay: Antimicrobial activity against Escherichia coli ATCC 8739 after 18 hrs by microdilution method; assay type: functional; method in brief: as §1
Salmonella typhimurium = assay: Antimicrobial activity against Salmonella Typhimurium CCM 5445 after 18 hrs by microdilution method; assay type: functional, Salmonella enterica subsp. enterica serovar Typhimurium; method in brief: as §2
Klebsiella pneumoniae = assay: Antimicrobial activity against Klebsiella pneumoniae CCM 2318 after 18 hrs by microdilution method; assay type: functional; method in brief: as §2
Candida albicans = assay: Antifungal activity against Candida albicans ATCC 10231 after 18 hrs by microdilution method; assay type: functional
Method in brief: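 Yeast broth microdilution per NCCLS M27-A. Stock kept on potato dextrose agar at 4 °C. Suspension in double-strength yeast glucose broth, adjusted to 10⁸ cfu/mL by McFarland 0.5. Water-based twofold series (400 down to 0.78) used. Incubated at 37 °C for 18 h. MIC is the lowest concentration with no visible turbidity.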

Pichia kudriavzevii = assay: Antifungal activity against Candida krusei ATCC 6258 after 18 hrs by microdilution method; assay type: functional
Method in brief: as §2, with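 “M27-A” for “M7-A4”, “microdilution for yeast.” for “microdilution.”, “Inoculum” for “Overnight bacteria”, “yeast glucose” for “Mueller-Hinton”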

[3] = Salmonella enterica, CCM 5445, 18 h

Compound	LD50 at 24 h [1]	MIC (Staphylococcus aureus)	MIC ([2]; ATCC 12228, 18 h)	MIC (Bacillus cereus; CCM 99, 18 h)	MIC (Micrococcus luteus; ATCC 9341, 18 h)	MIC (Proteus vulgaris; ATCC 6897, 18 h)	MIC (Escherichia coli; ATCC 8739, 18 h)	MIC (Salmonella typhimurium; [3])	MIC (Klebsiella pneumoniae; CCM 2318, 18 h)	MIC (Candida albicans; ATCC 10231, 18 h)	MIC (Pichia kudriavzevii; ATCC 6258, 18 h)	MIC (Candida albicans)	MIC (Pichia kudriavzevii)	MIC [2]	MIC (Bacillus cereus)	MIC (Micrococcus luteus)	MIC (Proteus vulgaris)	MIC (Escherichia coli)	MIC (Salmonella typhimurium; Salmonella enterica subsp. enterica serovar Typhimurium)	MIC (Klebsiella pneumoniae)
CC(C)(C)c1ccc(C[N+]2=CN3CCCCC3C2)cc1.[Br-] (centres undefined)	838 mg/kg	100 µg/mL	100 µg/mL	200 µg/mL	12.5 µg/mL	50 µg/mL	200 µg/mL	100 µg/mL	200 µg/mL	25 µg/mL	50 µg/mL									
C1=[N+](Cc2ccccc2)CC2CCCCN12.[Br-] (centres undefined)	907 mg/kg	100 µg/mL	50 µg/mL	> 400 µg/mL	3.12 µg/mL	> 400 µg/mL	> 400 µg/mL	> 400 µg/mL	> 400 µg/mL	> 400 µg/mL	> 400 µg/mL									
Clc1ccc(C[N+]2=CN3CCCCC3C2)c(Cl)c1.[Br-] (centres undefined)	1890 mg/kg	0.78 µg/mL	0.78 µg/mL	3.12 µg/mL	0.78 µg/mL	1.56 µg/mL	3.12 µg/mL	0.78 µg/mL	12.5 µg/mL	0.78 µg/mL	0.78 µg/mL									
Cc1cc(C)c(C[N+]2=CN3CCCCC3C2)c(C)c1.[Br-] (centres undefined)	758 mg/kg	50 µg/mL	25 µg/mL	200 µg/mL	6.25 µg/mL	50 µg/mL	200 µg/mL	100 µg/mL	200 µg/mL	50 µg/mL	12.5 µg/mL									
N#Cc1ccc(C[N+]2=CN3CCCCC3C2)cc1.[Br-] (centres undefined)	> 2000 mg/kg	1.56 µg/mL	1.56 µg/mL	3.12 µg/mL	0.78 µg/mL	6.25 µg/mL	0.78 µg/mL	0.78 µg/mL	12.5 µg/mL	0.78 µg/mL	0.78 µg/mL									
Cc1c(C)c(C)c(C[N+]2=CN3CCCCC3C2)c(C)c1C.[Br-] (centres undefined)	1110 mg/kg	25 µg/mL	3.12 µg/mL	12.5 µg/mL	12.5 µg/mL	6.25 µg/mL	12.5 µg/mL	12.5 µg/mL	50 µg/mL	50 µg/mL	3.12 µg/mL									
Fc1c(F)c(F)c(C[N+]2=CN3CCCCC3C2)c(F)c1F.[Br-] (centres undefined)	978 mg/kg	3.12 µg/mL	0.78 µg/mL	6.25 µg/mL	0.78 µg/mL	12.5 µg/mL	25 µg/mL	25 µg/mL	12.5 µg/mL	12.5 µg/mL	3.12 µg/mL									
NYSTATIN												6.25 µg/mL	3.12 µg/mL							
Cc1cc(C)c(C[n+]2cn(C)c3ccccc32)c(C)c1.[Cl-]		1600 µg/mL	1600 µg/mL				1600 µg/mL			1600 µg/mL										
FC(F)(F)c1ccc(C[N+]2=CN3CCCCC3C2)cc1.[Br-] (centres undefined)	824 mg/kg	1.56 µg/mL	0.78 µg/mL	3.12 µg/mL	0.78 µg/mL	6.25 µg/mL	0.78 µg/mL	0.78 µg/mL	12.5 µg/mL	0.78 µg/mL	0.78 µg/mL									
Clc1ccc(C[N+]2=CN3CCCCC3C2)cc1.[Br-] (centres undefined)	> 2000 mg/kg	1.56 µg/mL	0.78 µg/mL	3.12 µg/mL	0.78 µg/mL	6.25 µg/mL	3.12 µg/mL	0.78 µg/mL	12.5 µg/mL	0.78 µg/mL	0.78 µg/mL									
Cc1cc(C)c(C)c(C[N+]2=CN3CCCCC3C2)c1C.[Br-] (centres undefined)	1950 mg/kg	50 µg/mL	6.25 µg/mL	100 µg/mL	12.5 µg/mL	6.25 µg/mL	50 µg/mL	50 µg/mL	200 µg/mL	50 µg/mL	6.25 µg/mL									
GENTAMICIN		3.12 µg/mL												1.56 µg/mL	6.25 µg/mL	1.56 µg/mL	0.78 µg/mL	3.12 µg/mL	6.25 µg/mL	25 µg/mL
Cc1cc(C)c(CN2C=[N+](Cc3c(C)cc(C)cc3C)C3CCCCC32)c(C)c1.[Cl-] (centres undefined)		100 µg/mL	1600 µg/mL				1600 µg/mL			1600 µg/mL										
Cc1ccc(C[N+]2=CN3CCCCC3C2)cc1.[Br-] (centres undefined)	> 2000 mg/kg	3.12 µg/mL	1.56 µg/mL	< 0.78 µg/mL	6.25 µg/mL	6.25 µg/mL	0.78 µg/mL	50 µg/mL	0.78 µg/mL	3.12 µg/mL	0.78 µg/mL									

Source: ChEMBL document CHEMBL1795313, “Synthesis and antimicrobial activities of hexahydroimidazo[1,5-a]pyridinium bromides with varying benzyl substituents” (Eur J Med Chem, 2011)
